Measurements: ChEMBL document CHEMBL4818996, “N-substituted benzimidazole acrylonitriles as in vitro tubulin polymerization inhibitors: Synthesis, biological activity and computational analysis” (Eur J Med Chem, 2021)
Active and inactive are the calls of the source. No cut-off for these calls is given here.

Key:
CAPAN-1 = assay: cells; type: functional, cell-based; conditions: Homo sapiens, CAPAN-1, 72 h
HL-60 = assay: cells; type: functional, cell-based; conditions: Homo sapiens, HL-60, 72 h
HCT-116 = assay: Antiproliferative activity against human HCT-116 cells assessed as inhibition of cell proliferation measured after 72 hrs by real time imaging analysis; type: functional, cell-based; conditions: HCT-116, 72 h
Outline: (§1)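 Adherent cells seeded at 500–1500 per well and incubated overnight, then treated at seven concentrations from 100 to 6.4 x 10^-3 µM. Kept at 37°C for 72 h with real-time imaging every 3 h (one field per well, 10x). Growth quantified as percent confluence; IC50 calculated from area under the curve.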

MM1.S = assay: cells; type: functional, cell-based; conditions: Homo sapiens, 72 h
TERT-RPE1 = assay: cells; type: ADME, cell-based; conditions: Homo sapiens, RPE-1, 72 h
NCI-H460 = assay: Antiproliferative activity against human NCI-H460 cells assessed as inhibition of cell proliferation measured after 72 hrs by real time imaging analysis; type: functional, cell-based; conditions: NCI-H460, 72 h
Outline: as §1

[1] = Antiproliferative activity against human DND41 cells assessed as inhibition of cell proliferation measured after 72 hrs by real time imaging analysis; type: functional, cell-based; conditions: DND41, 72 h
Outline: (§2)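 Suspension cells seeded at 2500–5500 per well into wells already holding compound, seven concentrations from 100 to 6.4 x 10^-3 µM. Incubated at 37°C for 72 h with imaging every 3 h (one field per well, 10x). Growth taken as percent confluence; IC50 derived from area under the curve.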

K562 = assay: Antiproliferative activity against human K562 cells assessed as inhibition of cell proliferation measured after 72 hrs by real time imaging analysis; type: functional, cell-based; conditions: K562, 72 h
Outline: as §2

Z-138 = assay: cells; type: functional, cell-based; conditions: Homo sapiens, Z-138, 72 h
Tubulin (Sus scrofa) = assay: Inhibition of porcine brain tubulin polymerization in presence of GTP at 30 uM measured every 60 secs for 1 hr by multiplate reader method
cells = type: ADME, cell-based; conditions: Homo sapiens, PBMC, 72 h
HEp-2 = assay: Inhibition of alpha-tubulin polymerization in human HEp-2 cells assessed as disintegration of microtubule network at 0.3 to 30 uM measured after 3 hrs by DAPI staining based immunoflourescence method relative to vincristine; type: cell-based; conditions: dose 0.3-30 µM
Outline: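 HEp-2 cells seeded at 15000 per well and incubated overnight, then exposed 3 h to compound or DMSO carrier. Fixed in 4% PFA and permeabilised. Stained with mouse anti-alpha-tubulin and Alexa Fluor 488 anti-mouse IgG, with DAPI nuclear counterstain. Imaged by confocal microscopy at 63x water immersion. Vincristine and docetaxel served as references.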

Row | SMILES | IC50 (CAPAN-1) [µM] | IC50 (HL-60) [µM] | IC50 (HCT-116) [µM] | IC50 (MM1.S) [µM] | IC50 (TERT-RPE1) [µM] | IC50 (NCI-H460) [µM] | IC50 [1] [µM] | IC50 (K562) [µM] | IC50 (Z-138) [µM] | inhibition (Tubulin (Sus scrofa)) | IC50 (cells) [µM] | inhibition (HEp-2)
1 | N#C/C(=C\c1cccnc1)c1nc2ccccc2n1-c1ccccc1 | 44 | 31.3 | 50.6 | 59.5 | 54.4 | 45.6 | 60.5 | > 100 | 30.2 |  |  | 
2 | N#C/C(=C\c1c[nH]c2ccccc12)c1nc2ccccc2n1-c1ccccc1 | 5.1 | 6.7 | 7.1 | 24.8 | 12.9 | 5.3 | 10.1 | 13.6 | 12.1 |  |  | 
3 | Cn1c(/C(C#N)=C/c2ccc(Br)cc2)nc2ccccc21 | 20.5 | 24.3 | 52.2 | 95.7 | 47.3 | 32.1 | 41.3 | 57.6 | 30.7 |  |  | 
4 | Cn1c(/C(C#N)=C/c2c[nH]c3ccccc23)nc2ccccc21 | 13.3 | 13.5 | 29 | 71 | 27.3 | 12.1 | 14.9 | 37 | 9.9 |  |  | 
5 | CC(=O)O[C@@]12CO[C@@H]1C[C@H](O)[C@@]1(C)C(=O)[C@H](O)C3=C(C)[C@@H](OC(=O)[C@H](O)[C@@H](NC(=O)OC(C)(C)C)c4ccccc4)C[C@@](O)([C@@H](OC(=O)c4ccccc4)[C@H]21)C3(C)C [DOCETAXEL ANHYDROUS] | 0.0088 | 0.0072 | 0.0017 | 0.0118 | 0.0553 | 0.0024 | 0.0125 | 0.0152 | 0.0142 |  |  | 
6 | CC(C)Cn1c(C(C#N)=Cc2ccc(N(C)C)cc2)nc2ccccc21 | 0.3 | 0.3 | 0.6 | 1.5 | 4.3 | 0.4 | 0.2 | 2.1 | 0.4 | Active | > 98.8 | Active
7 | Cn1c(/C(C#N)=C/c2ccc[nH]2)nc2ccccc21 | 84.4 | > 100 | > 100 | > 100 | > 100 | 67.9 | 73.7 | > 100 | > 100 |  |  | 
8 | CC(C)Cn1c(/C(C#N)=C/c2ccccc2)nc2ccccc21 | 20.6 | 29.1 | 42.4 | 66.7 | 44.9 | 26.1 | 60 | 53.4 | 40.1 |  |  | 
9 | N#C/C(=C\c1ccc[nH]1)c1nc2ccccc2n1-c1ccccc1 | 14.2 | 42 | 49.4 | > 100 | 32.4 | 27.4 | 41.2 | > 100 | 67.5 |  |  | 
10 | Cn1c(/C(C#N)=C/c2cccnc2)nc2ccccc21 | 57.1 | 58.6 | 85.1 | > 100 | 60.1 | 59.3 | > 100 | > 100 | > 100 |  |  | 
11 | N#C/C(=C\c1cnc2ccccc2c1)c1nc2ccccc2n1-c1ccccc1 | 10 | 15.3 | 12.4 | 62.4 | 12.2 | 13.6 | 14.1 | > 100 | 12.6 |  |  | 
12 | CN(C)c1ccc(/C=C(\C#N)c2nc3ccc(C#N)cc3n2-c2ccccc2)cc1 | 3.1 | 10.9 | 26.8 | > 100 | 27.8 | 45.7 | 55.8 | > 100 | 17.4 |  |  | 
13 | CN(C)c1ccc(/C=C(\C#N)c2nc3ccc(C#N)cc3n2C)cc1 | 55.9 | 68.1 | 68.5 | > 100 | 80.9 | > 100 | > 100 | > 100 | 96.5 |  |  | 
14 | CC(C)Cn1c(C(C#N)=Cc2ccc(N(C)C)cc2)nc2ccc(C#N)cc21 | 0.2 | 0.2 | 0.4 | 1.3 | 1.7 | 0.6 | 0.3 | 1.4 | 0.4 | Active | > 76 | Active
15 | N#C/C(=C\c1ccc(Br)cc1)c1nc2ccccc2n1-c1ccccc1 | 12.9 | 8.6 | 16 | 35.7 | 22.8 | 12 | 12.3 | 39.3 | 11 |  |  | 
16 | CC(C)Cn1c(C(C#N)=Cc2ccc([N+](=O)[O-])cc2)nc2ccccc21 | 30.3 | 33.4 | 50.4 | 72.9 | 53.8 | 14.8 | 54.6 | > 100 | 45.4 |  |  | 
17 | Cn1c(/C(C#N)=C/c2cnc3ccccc3c2)nc2ccccc21 | 66.9 | 33 | > 100 | > 100 | 39.4 | 22.4 | 49.9 | > 100 | 45 |  |  | 
18 | CN[C@@H]1C[C@H]2O[C@@](C)([C@@H]1OC)n1c3ccccc3c3c4c(c5c6ccccc6n2c5c31)C(=O)NC4 [STAUROSPORINE] |  |  | 0.0281 |  |  |  | 0.016 | 0.0768 |  |  |  | 
